{"source": "ChEMBL document CHEMBL3414496", "about": "“Synthesis and biological evaluation of novel 2-heteroarylimino-1,3-thiazolidin-4-ones as potential anti-tumor agents” (Eur J Med Chem, 2015)", "type_in_all_cases": "functional", "key": {"HT-29 [1]": {"tested_on": "HT-29", "experiment": "Induction of GCL expression in human HT-29 cells at 6.4 uM after 2 hrs by Western blotting method", "method_in_brief": "(§1)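 HT29 whole-cell lysates in Hepes/KOH pH 7.5 with EDTA, KCl, NP40, DTT, protease inhibitors; 50 µg protein on 10–15% SDS-PAGE, nitrocellulose, overnight 4°C primary antibody (GCL 1:500, HO-1 1:1000), HRP secondary, chemiluminescence. Bands normalized to GAPDH (1:10 000), DMSO ratio set at 1.00; representative of three independent experiments.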"}, "HT-29 [2]": {"tested_on": "HT-29", "experiment": "Induction of GCL expression in human HT-29 cells at 6.4 uM after 4 hrs by Western blotting method", "method_in_brief": "as §1"}, "HT-29 [3]": {"tested_on": "HT-29", "experiment": "Induction of GCL expression in human HT-29 cells at 1.5 uM after 2 hrs by Western blotting method", "method_in_brief": "as §1"}, "HT-29 [4]": {"tested_on": "HT-29", "experiment": "Induction of HO1 expression in human HT-29 cells at 10 uM after 6 hrs by Western blotting method", "method_in_brief": "as §1"}, "HT-29 [5]": {"tested_on": "HT-29", "experiment": "Induction of GCL expression in human HT-29 cells at 10 uM after 4 hrs by Western blotting method", "method_in_brief": "as §1"}}}
{"compound": "Cc1ccc(/C=C2\\S/C(=N\\c3csc(-c4ccc(Cl)cc4)c3)NC2=O)cc1", "values": [{"measurement": "fold change (FC)", "setting": "HT-29 [1]", "result": 1.93}, {"measurement": "fold change (FC)", "setting": "HT-29 [2]", "result": 2.54}]}
{"compound": "CN(C)c1ccc(/C=C2\\S/C(=N\\c3csc(-c4ccc(Cl)cc4)c3)NC2=O)cc1", "values": [{"measurement": "fold change (FC)", "setting": "HT-29 [3]", "result": 0.9}]}
{"compound": "COc1ccc(/C=C2\\S/C(=N\\c3csc(-c4ccc(Cl)cc4)c3)NC2=O)cc1OC", "values": [{"measurement": "fold change (FC)", "setting": "HT-29 [4]", "result": 1}, {"measurement": "fold change (FC)", "setting": "HT-29 [5]", "result": 1.16}]}
